{"data": "Measured values pooled from the literature"}
{"Structure (SMILES)": "COc1ccc(C=NNC(=S)Nc2cccnc2)cc1", "organism": "Leishmania major", "assay": "parasite growth", "test system": "J774.A1", "setting": "72 h, intracellular, amastigote", "measurement": "IC50", "result": "892 µM"}
{"Structure (SMILES)": "CN[C@H](CC(C)C)C(=O)N[C@H]1C(=O)N[C@@H](CC(N)=O)C(=O)N[C@H]2C(=O)N[C@H]3C(=O)N[C@H](C(=O)N[C@H](C(=O)O)c4cc(O)cc(O)c4-c4cc3ccc4O)[C@H](O)c3ccc(c(Cl)c3)Oc3cc2cc(c3O[C@@H]2O[C@H](CO)[C@@H](O)[C@H](O)[C@H]2O[C@H]2C[C@](C)(N)[C@H](O)[C@H](C)O2)Oc2ccc(cc2Cl)[C@H]1O", "organism": "Enterococcus faecalis", "assay": "microbial growth, broth dilution", "setting": "clinical isolate", "measurement": "MIC50", "result": "2 µg/mL"}
{"Structure (SMILES)": "C/C(=N\\CCNCCNCC/N=C(\\C)c1c(O)c2ccccc2oc1=O)c1c(O)c2ccccc2oc1=O", "organism": "Aspergillus glaucus", "assay": "microbial growth, broth dilution", "setting": "48 h", "measurement": "MIC", "result": "125 µg/mL"}
{"Structure (SMILES)": "Cc1c2c(nn1C)CSCc1cc(n(C)n1)CSc1cc(c3ccccc3c1)OCCCc1c(C(=O)O)n(C)c3c-2c(Cl)ccc13", "organism": "Enterococcus faecalis", "assay": "microbial growth, broth dilution", "setting": "clinical isolate", "measurement": "MIC90", "result": "25 µM"}
{"Structure (SMILES)": "OC(Cn1cncn1)(Cn1cncn1)c1ccc(F)cc1F", "organism": "Aspergillus fumigatus", "assay": "microbial growth, broth dilution", "test system": "AF293", "setting": "48 h", "measurement": "MIC", "result": "> 64 µg/mL"}
{"Structure (SMILES)": "Cc1ccc(Nc2cnnc3ccc(-c4ccc(N5CCN(C)CC5)cc4)cc23)cn1", "organism": "Leishmania major", "assay": "parasite growth", "setting": "intracellular, amastigote", "measurement": "EC50", "result": "> 24 µM"}
{"Structure (SMILES)": "CC1(C)S[C@@H]2[C@H](NC(=O)[C@H](N)c3ccccc3)C(=O)N2[C@H]1C(=O)O", "organism": "Enterococcus faecalis", "assay": "microbial growth, agar dilution", "test system": "ATCC29212", "measurement": "MIC", "result": "64 µg/mL"}
{"Structure (SMILES)": "CN1CCN(c2ccc(-c3ccc4nncc(Nc5ncccn5)c4c3)cc2)CC1", "organism": "Leishmania major", "assay": "parasite growth", "setting": "intracellular, amastigote", "measurement": "EC50", "result": "> 2.5 µM"}
{"Structure (SMILES)": "S=C(NN=Cc1ccc(Br)cc1)Nc1cccnc1", "organism": "Leishmania major", "assay": "parasite growth", "test system": "J774.A1", "setting": "72 h, intracellular, amastigote", "measurement": "IC50", "result": "627 µM"}
{"Structure (SMILES)": "CCCCCCCCN=c1ccn(CCCCCCCCCCn2ccc(=NCCCCCCCC)cc2)cc1", "organism": "Enterococcus faecalis", "assay": "microbial growth", "measurement": "MIC", "result": "0.5 µM"}
{"Structure (SMILES)": "C/C(=N\\N=C(/C)c1c(O)c2ccccc2oc1=O)c1c(O)c2ccccc2oc1=O", "organism": "Aspergillus glaucus", "assay": "microbial growth, broth dilution", "setting": "48 h", "measurement": "MIC", "result": "31.2 µg/mL"}
{"Structure (SMILES)": "CN1CCN(c2ncc(-c3ccc4nncc(Nc5cnccn5)c4c3)cn2)CC1", "organism": "Leishmania major", "assay": "parasite growth", "setting": "intracellular, amastigote", "measurement": "EC50", "result": "> 5 µM"}
{"Structure (SMILES)": "CC[C@H]1OC(=O)[C@H](C)[C@@H](O[C@H]2C[C@@](C)(OC)[C@@H](O)[C@H](C)O2)[C@H](C)[C@@H](O[C@@H]2O[C@H](C)C[C@H](N(C)C)[C@H]2O)[C@](C)(O)C[C@@H](C)/C(=N\\OCOCCOC)[C@H](C)[C@@H](O)[C@]1(C)O", "organism": "Enterococcus faecalis", "assay": "microbial growth", "setting": "clinical isolate", "measurement": "MIC50", "result": "> 128 µg/mL"}
{"Structure (SMILES)": "COc1ccc(Nc2cnnc3ccc(-c4cnc(N5CCN(C)CC5)nc4)cc23)cc1Cl", "organism": "Leishmania major", "assay": "parasite growth", "setting": "intracellular, amastigote", "measurement": "EC50", "result": "> 22 µM"}
{"Structure (SMILES)": "C[C@@H]1[C@H](O)[C@@H](C)/C=C/C=C/C=C/C=C/C=C/C=C/C=C/[C@H](O[C@@H]2O[C@H](C)[C@@H](O)[C@H](N)[C@@H]2O)C[C@@H]2O[C@](O)(C[C@@H](O)C[C@@H](O)[C@H](O)CC[C@@H](O)C[C@@H](O)CC(=O)O[C@H]1C)C[C@H](O)[C@H]2C(=O)O", "organism": "Leishmania major", "assay": "parasite growth", "test system": "J774.A1", "setting": "72 h, intracellular, amastigote", "measurement": "IC50", "result": "17.5 µM"}
{"Structure (SMILES)": "CN1CCN(c2ncc(-c3ccc4c(Nc5ncccn5)cnnc4c3)cn2)CC1", "organism": "Leishmania major", "assay": "parasite growth", "setting": "intracellular, amastigote", "measurement": "EC50", "result": "> 25 µM"}
{"Structure (SMILES)": "CNC(=S)NN=Cc1ccc(OC)c(OC)c1", "organism": "Leishmania major", "assay": "parasite growth, MTT", "setting": "72 h, promastigote", "measurement": "IC50", "result": "54.3 µM"}
{"Structure (SMILES)": "COc1c(N2C[C@@H]3CCCN[C@@H]3C2)c(F)cc2c(=O)c(C(=O)O)cn(C3CC3)c12", "organism": "Enterococcus faecalis", "assay": "microbial growth, broth dilution", "setting": "clinical isolate", "measurement": "MIC90", "result": "1 µg/mL"}
{"Structure (SMILES)": "C/C(=N\\C(=S)/N=C(\\C)c1c(O)c2ccccc2oc1=O)c1c(O)c2ccccc2oc1=O", "organism": "Aspergillus glaucus", "assay": "microbial growth, broth dilution", "setting": "48 h", "measurement": "MIC", "result": "31.2 µg/mL"}
{"Structure (SMILES)": "COc1ccc(C=NNC(=S)Nc2cccnc2)cc1OC", "organism": "Leishmania major", "assay": "parasite growth, MTT", "setting": "72 h, promastigote", "measurement": "IC50", "result": "1080 µM"}
{"Structure (SMILES)": "CC(=O)NC[C@H]1CN(c2ccc(N3CCOCC3)c(F)c2)C(=O)O1", "organism": "Enterococcus faecalis", "assay": "microbial growth, agar dilution", "test system": "ATCC29212", "measurement": "MIC", "result": "2 µg/mL"}
{"Structure (SMILES)": "C/C(=N\\NC(=O)/N=C(\\C)c1c(O)c2ccccc2oc1=O)c1c(O)c2ccccc2oc1=O", "organism": "Aspergillus glaucus", "assay": "microbial growth, broth dilution", "setting": "48 h", "measurement": "MIC", "result": "125 µg/mL"}
{"Structure (SMILES)": "CNC(=S)NN=Cc1ccc([N+](=O)[O-])cc1", "organism": "Leishmania major", "assay": "parasite growth", "test system": "J774.A1", "setting": "72 h, intracellular, amastigote", "measurement": "IC50", "result": "177 µM"}
{"Structure (SMILES)": "CN1CCCN(c2ncc(-c3ccc4nncc(Nc5cnccn5)c4c3)cn2)CC1", "organism": "Leishmania major", "assay": "parasite growth", "setting": "intracellular, amastigote", "measurement": "EC50", "result": "> 24 µM"}
{"Structure (SMILES)": "C/C(=N\\c1nc(N)nc(/N=C(\\C)c2c(O)c3ccccc3oc2=O)n1)c1c(O)c2ccccc2oc1=O", "organism": "Aspergillus glaucus", "assay": "microbial growth, broth dilution", "setting": "48 h", "measurement": "MIC", "result": "31.2 µg/mL"}
{"Structure (SMILES)": "CNC(=S)NN=Cc1ccc(OC)cc1", "organism": "Leishmania major", "assay": "parasite growth, MTT", "setting": "72 h, promastigote", "measurement": "IC50", "result": "26.7 µM"}
{"Structure (SMILES)": "OC(Cn1cncn1)(Cn1cncn1)c1ccc(F)cc1F", "organism": "Aspergillus fumigatus", "assay": "microbial growth, broth dilution", "measurement": "MIC", "result": "4 µg/mL"}
{"Structure (SMILES)": "Cc1ccc(Nc2cnnc3ccc(-c4ccc(N5CCCN(C)CC5)cc4)cc23)cn1", "organism": "Leishmania major", "assay": "parasite growth", "setting": "intracellular, amastigote", "measurement": "EC50", "result": "> 4.7 µM"}
{"Structure (SMILES)": "C=C[C@]1(C)C[C@@H](OC(=O)CS[C@@H]2C[C@H]3CC[C@@H](C2)N3C)[C@]2(C)[C@H](C)CC[C@]3(CCC(=O)[C@H]32)[C@@H](C)[C@@H]1O", "organism": "Enterococcus faecalis", "assay": "microbial growth, agar dilution", "test system": "ATCC29212", "measurement": "MIC", "result": "128 µg/mL"}
{"Structure (SMILES)": "CNC(=S)NN=Cc1ccc(C)cc1", "organism": "Leishmania major", "assay": "parasite growth, MTT", "setting": "72 h, promastigote", "measurement": "IC50", "result": "938 µM"}
{"Structure (SMILES)": "Cc1ccc(Nc2cnnc3cc(-c4cnc(N5CCCN(C)CC5)nc4)ccc23)cn1", "organism": "Leishmania major", "assay": "parasite growth", "setting": "intracellular, amastigote", "measurement": "EC50", "result": "> 23 µM"}
